Screens from PubChem.
Sampled rows, rich in hits. Any-hit rate of the full collection: about 5.2%.
EBNA-1 inhibitor – EBNA-1 DNA-binding inhibitors, primary screen, biochemical, fluorescence polarization; inhibition, % at 14.8 µM; 0.34% of 300,000 active; in the data active = inhibition above about 28%
ZTA DNA inh – blocks Epstein-Barr virus ZTA, an EBNA-1 counter-screen; 0.15% of 320,000 active; inhibition, % at 11 µM; ZTA-DNA binding, fluorescence polarization; P03206; in the data active = inhibition above about 33%
Target sequence (P03206 whole entry, looked up): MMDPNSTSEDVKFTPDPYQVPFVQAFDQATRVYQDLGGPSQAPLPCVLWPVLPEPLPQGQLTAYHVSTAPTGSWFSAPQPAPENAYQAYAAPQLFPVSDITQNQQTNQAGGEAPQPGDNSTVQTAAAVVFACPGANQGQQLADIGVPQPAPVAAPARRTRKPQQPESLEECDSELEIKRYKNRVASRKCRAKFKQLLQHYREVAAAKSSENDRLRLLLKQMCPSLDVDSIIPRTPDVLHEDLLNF
core dimer inh – inhibitors of HCV core protein dimerization, primary screen, biochemical, TR-FRET, high-throughput; TR-FRET GST/Flag-core106 dimerization, 1536-well; inhibition, % at 5 µM; 0.33% of 300,000 active; AID 1899, 2009;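 active = inhibition above the mean of all tested compounds plus 3 SD, set per screening campaign, cut at about 45% in these data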
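System: GST-tagged and Flag-tagged HCV core protein residues 1-106 / Input: core106 proteins, GST 13.5 nM and Flag 17 nM / Buffer or medium: KF-containing HEPES buffer, pH 7.45, DTT, CHAPS, BSA / Probe or stimulus: Eu-anti-GST and XL665-anti-Flag labelled anti-tag antibodies / Schedule: 4 h, 22.5 °C incubation / Technique: TR-FRET 671 and 617 nm emission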
PfM18AAP inh – PfM18AAP inhibitors, malaria aminopeptidase, primary screen, biochemical, QFRET, recombinant enzyme. inhibition, % at 7.35 µM. 1.2% of 290,000 active. H-Glu-NHMec fluorogenic cleavage. M18 aspartyl aminopeptidase (Plasmodium falciparum 3D7);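 active = inhibition above the campaign mean inhibition over all tested compounds plus 3 SD, cut at about 28% in these data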;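 note: 0% = plate median of test compound wells and 100% = 2 mM ZnCl2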
ALR inh – inhibitors of human ALR sulfhydryl oxidase, primary screen, biochemical, H2O2 detection, HRP-luminol luminescence, single point. 3.8% of 290,000 active. FAD-linked sulfhydryl oxidase ALR (Homo sapiens), P55789. AID 485317, 2010. purified ALR, DTT oxidation. inhibition, % (no concentration beside the values);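 active = mean replicate inhibition above about 79%, with every replicate also reaching it, limit read from the data; inconclusive = only one of the two criteria met; inactive = mean below limit and not every replicate reaching it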
Target sequence (P55789 whole entry, looked up): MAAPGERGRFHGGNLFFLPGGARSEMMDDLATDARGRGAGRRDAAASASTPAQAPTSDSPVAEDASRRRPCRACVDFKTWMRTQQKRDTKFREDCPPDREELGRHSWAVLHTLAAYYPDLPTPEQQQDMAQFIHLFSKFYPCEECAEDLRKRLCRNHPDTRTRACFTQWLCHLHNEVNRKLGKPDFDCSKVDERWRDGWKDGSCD
NS3 helicase inh – inhibitors of HCV NS3 helicase, primary screen, biochemical, Cy5 molecular beacon fluorescence; Hepatitis C virus NS3 helicase; NS3 helicase DNA unwinding; inhibition, % at 10.9 µM; 0.56% of 290,000 active; AID 1800, 2009;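 active = inhibition above the mean of all tested compounds plus 3 SD, set per campaign, cut at about 35% in these data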;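 note: 0% = DMSO wells and 100% = thioflavine S control wells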
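System: NS3 helicase fragment of HCV / Schedule: 1 h at 25 °C / Control set: DMSO alone as 0% and 110 µM thioflavine S as 100% / Reagent: Cy5/quencher beacon DNA duplex and ATP to start / Technique: Cy5 fluorescence / Replication: singlicate / Evaluation: % inhibition of end-to-start signal ratio versus controls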
NS3 helicase cf – HCV NS3 helicase inhibitors, retest, confirmation, biochemical, Cy5 molecular beacon fluorescence, triplicate. shares compounds with NS3 helicase inh. NS3 helicase DNA unwinding. inhibition, % at 10.9 µM. 31% of 1,600 active. AID 1943, 2009;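 active = inhibition above the mean of all tested compounds plus 3 SD, cutoff set per campaign, cut at about 36% in these data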
FID counter trip – compounds displacing fluorescent DNA intercalator, artefact control for HCV NS3 helicase inhibitor project, biochemical, FID fluorescence, triplicate; shares compounds with NS3 helicase inh; DNA fluorescent intercalator displacement; inhibition, % at 7.9 µM; 4% of 1,600 active; AID 1945, 2009; in the data active = inhibition above about 37%;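 note: 0% = vehicle and 100% = reference compound; higher means more displacement of ethidium bromide from the DNA hairpin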
Active calls of the source: *; ? = inconclusive; . = not tested or not shown.

SMILES	EBNA-1 inhibitor	ZTA DNA inh	core dimer inh	PfM18AAP inh	ALR inh	NS3 helicase inh	NS3 helicase cf	FID counter trip
C[C@@H](CSc1ccccc1)CN1CC[C@H](O)CCC1=O	-7	-8	-6	8	-16	44*	-4	12
CCOC(=O)c1sc2ncn(/N=C/N(C)C)c(=O)c2c1C	6	-4	-3	7	-2	41*	-5	11
CCCCn1c(SCC(=O)N2c3ccccc3CCc3ccccc32)nc2c1c(=O)n(C)c(=O)n2C	-2	-18	4	1	-2	-4	.	.
COc1ccccc1N=Nc1ccc(O)c2ncccc12	-6	-14	-30	7	.	41*	-19	3
CC(=O)c1sc(NC(=O)CCCOc2ccc(Cl)cc2)nc1C	-12	14	10	-6	.	6	.	.
CCN(CC)C1CCCCC1NS(=O)(=O)c1ccc(Cl)cc1 (centres undefined)	10	9	-1	2	-11	5	.	.
COc1ccc(-c2cc(=O)c3cc(OC)ccc3o2)cc1	-1	-5	-8	-2	-1	1	.	.
COc1cc(NS(=O)(=O)c2ccc(NC(=S)NC(=O)c3ccc(F)cc3)cc2)nc(OC)n1	-16	9	-12	3	34	40*	27	-13
CC(=O)Nc1ccc(S(=O)(=O)NNC(=O)COc2ccc(Cl)cc2Cl)cc1	-5	-8	-1	10	-2	37*	11	4
CCOC(=O)c1c(-c2ccccc2)oc2ccc(OCC(=O)NNC(=O)CCC(=O)O)cc12	.	.	.	-5	-4	41*	9	-18
CN1CCN(C(c2ccc(Br)cc2)c2cc(Cl)c3cccnc3c2O)CC1 (centres undefined)	-12	-6	-8	2	17	40*	19	74*
S=C(NCCc1ccccc1)Nc1ccc(Br)cc1	-5	-33	-6	8	1	-12	.	.
Cc1oc2c(c(C)cc3oc(=O)c(CC(=O)N[C@@H](CC(C)C)C(=O)O)c(C)c32)c1C	.	.	.	-4	30	47*	24	-35
Cc1nnc(SCC2=C(C(=O)O)N3C(=O)C(NC(=O)C(C)n4nc(C(F)(F)F)cc4C)C3SC2)s1 (centres undefined)	-6	-1	4	11	-37	40*	30	-22
Cc1ccc(C(=O)C2=C(O)C(=O)N(Cc3ccco3)C2c2ccc(N(C)C)cc2)o1 (centres undefined)	-4	3	-4	22	73	98*	8	-6
O=C(NCc1ccon1)C1CCC(=O)N(CCc2cccc(F)c2)C1 (centres undefined)	.	.	.	-1	.	-1	.	.
Cc1[nH]c2ccccc2c1C(=O)COC(=O)c1ccc[n+]([O-])c1	3	10	1	-1	13	46*	-14	-3
CC(C)NC(=O)c1ccc2c(c1)N(CC(=O)N1CCCCC1)C(=O)C(C)(C)O2	0	-4	1	-2	.	12	.	.
Cc1ccc(-n2cnc3cc(NCc4cccs4)ccc32)cc1	-11	-1	-1	24	21	4	.	.
COc1ccc(-c2cc(C(=O)Nc3ccc(O)cc3)c3ccccc3n2)cc1OC	3	8	-1	3	-5	45*	-4	-24
Cc1ccc(S(=O)(=O)N2CCCCC2)cc1C(=O)NCCCN1CCOCC1	4	14	-8	-2	-7	2	.	.
COc1cc(/C=C(\C#N)C(=O)Nc2ccc(C(=O)O)cc2)ccc1OC(=O)c1cccc(F)c1	7	-19	-3	2	4	47*	63*	-24
CC[n+]1c(-c2ccc(C)cc2)csc1Nc1c(C)n(C)n(-c2ccccc2)c1=O	-6	8	4	0	.	-14	.	.
O=c1cc(CN2CC(O)Cc3ccc4ccccc4c32)nc2sccn12 (centres undefined)	-11	16	-3	0	56	0	.	.
Cc1ccc(NC(N)=S)cc1	9	-16	0	-4	46	36*	2	3
SMILES	EBNA-1 inhibitor	ZTA DNA inh	core dimer inh	PfM18AAP inh	ALR inh	NS3 helicase inh	NS3 helicase cf	FID counter trip
COc1cc(/C=N/NC(=O)c2nonc2N)cc(OC)c1OC	10	13	13	-9	-6	39*	-2	7
Cc1c(C(=O)OCC(C)C)[nH]c2c1C(=O)CC(c1ccco1)C2 (centres undefined)	4	14	47*	-15	-12	37*	-11	-10
O=C(Nc1ccccc1)[C@@H]1[C@@H]2C(=O)N(c3ccc(F)cc3)C(=O)[C@@H]2[C@H]2C=CC=NN21	1	-12	3	7	1	61*	-19	-7
CCc1noc(C)c1C(=O)N(C)CC(=O)Nc1ccc(F)c(F)c1F	-6	-6	5	.	-6	.	.	.
CS(=O)(=O)N(CC(=O)N1CCC(C(N)=O)CC1)Cc1ccc(Cl)c(Cl)c1	-4	-12	0	-1	-2	-2	.	.
O=C(NNC1CC(=O)N(c2ccc(Cl)cc2)C1=O)c1ccccc1Cl (centres undefined)	4	-5	1	4	-1	38*	-14	-6
CC(C)n1cc(CNC(=O)C2CCC(=O)N(Cc3ccccc3F)C2)cn1 (centres undefined)	-11	7	0	-1	4	1	.	.
Cc1c(OC(C)C(=O)NCC2CCC(C(=O)O)CC2)ccc2c3c(c(=O)oc12)CCCC3 (centres undefined)	7	-2	-5	4	-6	-4	.	.
CCOc1cc(/C=C2/SC(=S)N(CC(=O)O)C2=O)ccc1OC(=O)c1cccs1	-1	-9	4	1	.	13	.	.
CC(=O)N1CCN(C2=NC(=O)/C(=C/c3ccc(OS(=O)(=O)c4ccccc4)cc3)S2)CC1	10	12	14	3	-12	-11	.	.
Cc1ccc(C)n1Cc1ccc(C(=O)O)cc1	29*	85*	-47	9	.	38*	80*	-1
Cc1ccsc1/C=N/Nc1nc2ccccc2[nH]1	.	.	.	12	.	-9	.	.
CCn1c(CNC(=O)c2cccc(C)c2)nnc1SCC(=O)NC1CCCCC1C (centres undefined)	-5	-17	0	1	2	65*	-5	-27
